TRPC6 act – activates the mouse TRPC6 cation channel; Q61143; HEK293-TRPC6 membrane potential dye fluorescence; hits give high values; B-score at 10 µM; actives 0.13% (n = 310,000); AID 2550;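 active means B-score of the integrated fluorescence ratio above library mean plus 3 SD, and starting fluorescence ratio within library mean plus 5 SD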;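 further: higher score means more depolarization so channel activation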
TRPC4 PAM – allosterically enhances the mouse TRPC4 cation channel; Q9QUQ5; B-score at 10 µM; actives 0.42% (n = 310,000); HEK293 TRPC4beta/mu-opioid, DAMGO EC20, Fluo-4 Ca2+ flux; hits give high values;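 active means B-score of calcium response area above 5 SD of library B-scores, with initial fluorescence ratio within 5 SD of library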;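 further: B-score of integrated fluorescence ratio over time as area under calcium response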
Target sequence (Q9QUQ5 whole entry, looked up): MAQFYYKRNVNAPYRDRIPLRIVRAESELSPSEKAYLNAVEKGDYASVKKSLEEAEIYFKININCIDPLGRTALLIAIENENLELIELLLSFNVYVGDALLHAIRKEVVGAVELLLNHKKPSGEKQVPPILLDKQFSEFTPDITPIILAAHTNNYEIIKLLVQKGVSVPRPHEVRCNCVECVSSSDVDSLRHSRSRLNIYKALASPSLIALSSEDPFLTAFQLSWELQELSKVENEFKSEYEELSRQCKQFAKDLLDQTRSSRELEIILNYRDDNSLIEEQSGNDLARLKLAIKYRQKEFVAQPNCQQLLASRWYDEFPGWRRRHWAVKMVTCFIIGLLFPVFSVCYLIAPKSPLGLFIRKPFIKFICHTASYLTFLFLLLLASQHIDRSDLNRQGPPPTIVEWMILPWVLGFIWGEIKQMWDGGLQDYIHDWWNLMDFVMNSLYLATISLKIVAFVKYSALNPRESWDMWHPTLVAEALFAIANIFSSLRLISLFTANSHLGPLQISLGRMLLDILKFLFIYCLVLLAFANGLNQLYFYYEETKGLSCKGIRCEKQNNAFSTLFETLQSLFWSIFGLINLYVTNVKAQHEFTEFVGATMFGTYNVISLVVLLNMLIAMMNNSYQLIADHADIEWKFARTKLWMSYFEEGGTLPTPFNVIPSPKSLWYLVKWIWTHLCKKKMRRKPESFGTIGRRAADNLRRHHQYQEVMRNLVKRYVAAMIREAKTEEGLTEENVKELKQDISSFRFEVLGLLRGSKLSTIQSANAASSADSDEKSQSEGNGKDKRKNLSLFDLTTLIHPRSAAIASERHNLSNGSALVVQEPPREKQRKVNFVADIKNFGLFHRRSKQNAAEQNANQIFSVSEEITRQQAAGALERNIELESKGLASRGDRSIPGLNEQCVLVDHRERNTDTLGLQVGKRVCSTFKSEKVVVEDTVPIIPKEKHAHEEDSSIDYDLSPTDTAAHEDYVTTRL
TRPC4 act – activators of mouse TRPC4 channel | Q9QUQ5 | HEK293 TRPC4beta/mu-opioid, Fluo4 calcium fluorescence; hits give high values | B-score at 10 µM | actives 0.49% (n = 310,000);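 active means B-score above 5 SD of library B-scores, and initial fluorescence ratio not above library mean plus 5 SD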;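 further: positive B-score marks a calcium rise read as TRPC4 activation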
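Material: TRPC4beta and mu-opioid receptor HEK293 stable cells | Incubation: 45 min room-temperature Fluo4 loading, 110 s read | Detection: Kinetic Fluo4 calcium fluorescence | Measure: Integrated baseline-normalised fluorescence ratio, converted to per-well B score | Benchmarks: Low control buffer alone, high control maximal DAMGO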
TRPC6 inh – mouse TRPC6 channel inhibition; Q61143; HEK293-TRPC6, membrane potential dye, ACh-evoked depolarization; hits give low values; B-score at 10 µM; actives 1.1% (n = 310,000);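 active means B-score under library mean minus 3 SD, initial fluorescence not abnormally high, positive integrated signal ratio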;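 further: B-score derived from integrated fluorescence ratio over the kinetic read; more negative B-score means stronger inhibition of depolarization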
TRPC4 block – blocks the mouse TRPC4 cation channel; Q9QUQ5; HEK293 TRPC4beta/mu-opioid, DAMGO-evoked Fluo4 calcium flux; hits give low values; B-score at 10 µM; actives 0.39% (n = 300,000); AID 2247;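 active means B-score over 3 SD under the library average, no early fluorescence shift, positive overall ratio signal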
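Material: HEK293 cells with stable TRPC4beta plus mu-opioid receptor expression / Probe or stimulus: DAMGO in two steps, submaximal then maximal / Compound: single concentration per test compound / Technique: kinetic Fluo4 fluorescence imaging of calcium influx / Read-out: per-well B score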
HEK293 TRPC6 ctr – counter-screen for TRPC6 modulators: effect in parental HEK293 cells | shares compounds with TRPC6 inh | membrane potential dye fluorescence | membrane potential signal change, % at 10 µM | actives 51% (n = 2,400) | AID 488924;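 active means membrane potential signal moves up or down beyond 5 SD from buffer-only wells, on both duplicate plates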
HEK293 MPD ctr 2 – second check of TRPC6 modulator effects in parental HEK293 cells; shares compounds with TRPC6 inh; membrane potential dye fluorescence; after compound, maximal acetylcholine stimulation; inhibition, % at 10 µM; actives 14% (n = 2,400); AID 488926;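 active means membrane potential signal drops by more than 5 SD from the mean control signal, in both duplicate plates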;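 further: plate controls were acetylcholine ECmax control wells for no effect and buffer only wells for full effect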
TRPC4 ctr mod – selectivity of TRPC6 modulators against mouse TRPC4. actives 69% (n = 2,400). HEK293 TRPC4/mu-opioid, membrane potential fluorescence. percent change from control (negative = decrease, positive = increase), % at 10 µM. shares compounds with TRPC6 inh;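 active means membrane potential signal moved up or down beyond 5 SD of buffer control wells, in both duplicate plates, actives on both sides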;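 further: plate controls were assay buffer wells for no effect and DAMGO maximal-effect wells for full effect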
TRPC4 ctr inh 2 – second selectivity test of TRPC6 modulators against mouse TRPC4. shares compounds with TRPC6 inh. HEK293 TRPC4/mu-opioid, membrane potential dye fluorescence; stimulated with maximal-effect DAMGO. inhibition, % at 10 µM. actives 55% (n = 2,400);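 active means drop in membrane potential signal beyond 5 SD of the control wells in both duplicate plates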;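 further: TRPC4 counter screen for TRPC6 hits run under conditions tuned for TRPC6 not TRPC4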
TRPC6 inh conf – mouse TRPC6 inhibitor confirmation. HEK293-TRPC6, membrane potential dye, ACh-evoked depolarization. shares compounds with TRPC6 inh. AID 488960. actives 43% (n = 3,300). inhibition, % at 10 µM;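 active means fluorescence ratio falls more than 5 SD below the full-stimulation control mean, in both duplicate runs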;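 further: integrated fluorescence ratio of peak minus minimum over baseline after agonist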
TRPC6 act conf – mouse TRPC6 activator confirmation. activation, % at 10 µM. shares compounds with TRPC6 inh. actives 11% (n = 2,800). HEK293-TRPC6 membrane potential dye fluorescence, FDSS. AID 488961;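 active means ratio signal rise beyond 5 SD above unstimulated control wells' mean, seen in both duplicate runs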;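 further: plate controls were buffer EC0 wells for no effect and acetylcholine ECmax response for full effect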
* = called active by the depositor. Only some compounds are listed: those with a hit (about 2.3% of all), similar ones and a draw of the others.

Screening COc1ccc(C(=O)N/N=C/c2sc3ccccc3c2O)cc1 returned TRPC6 act 12*, TRPC4 PAM inactive, TRPC4 act inactive, TRPC6 inh inactive, TRPC4 block inactive, HEK293 TRPC6 ctr active, HEK293 MPD ctr 2 active, TRPC4 ctr mod 112%*, TRPC4 ctr inh 2 40%* and TRPC6 act conf 198%*.
CC(=O)c1ccc(Nc2cc(C)nc3c(C)cccc23)cc1 was read as TRPC6 act inactive, TRPC4 PAM inactive, TRPC4 act inactive, TRPC6 inh -5.7*, TRPC4 block inactive, HEK293 TRPC6 ctr -82%*, HEK293 MPD ctr 2 64%*, TRPC4 ctr mod -22%*, TRPC4 ctr inh 2 54%*, TRPC6 inh conf inactive and TRPC6 act conf inactive.
For CCCn1c(SCC(=O)Nc2cc(Cl)ccc2Cl)n[nH]c1=O the results were TRPC6 act inactive, TRPC4 PAM inactive, TRPC4 act inactive, TRPC6 inh inactive and TRPC4 block inactive.
`C/C(=N\Nc1nc2ccccc2[nH]1)c1ccc(C)o1` gave TRPC6 act inactive, TRPC4 PAM inactive, TRPC4 act inactive, TRPC6 inh -6*, TRPC4 block inactive, HEK293 TRPC6 ctr -140%*, HEK293 MPD ctr 2 60%*, TRPC4 ctr mod -26%*, TRPC4 ctr inh 2 80%*, TRPC6 inh conf 76%* and TRPC6 act conf inactive.
`Cc1csc2cc(-c3cccc([N+](=O)[O-])c3)c(-c3cccc([N+](=O)[O-])c3)c[n+]12` gave TRPC6 act inactive, TRPC4 PAM inactive, TRPC4 act inactive, TRPC6 inh -6.1*, TRPC4 block inactive, HEK293 TRPC6 ctr -310%*, HEK293 MPD ctr 2 66%*, TRPC4 ctr mod -52%*, TRPC4 ctr inh 2 55%*, TRPC6 inh conf 69%* and TRPC6 act conf inactive.
`O=C(NC1CCCC1)C1CCCN1C(=O)Nc1ccc(Cl)cc1` (stereo unspecified) gave TRPC6 act inactive, TRPC4 PAM inactive, TRPC4 act inactive, TRPC6 inh inactive and TRPC4 block inactive.
For CCN(c1ccc(NC(=O)c2ccc(N3CCCC3=O)cc2)cc1)C(C)C the results were TRPC6 act inactive, TRPC4 PAM inactive, TRPC4 act inactive, TRPC6 inh inactive and TRPC4 block inactive.
CN(C)CCCN(C(=O)c1ccc2c(c1)OCCO2)c1nc2cc3c(cc2s1)OCO3 was read as TRPC6 act inactive, TRPC4 PAM inactive, TRPC4 act inactive, TRPC6 inh -5.7*, TRPC4 block inactive, HEK293 TRPC6 ctr inactive, HEK293 MPD ctr 2 inactive, TRPC4 ctr mod -18%*, TRPC4 ctr inh 2 80%*, TRPC6 inh conf 78%* and TRPC6 act conf inactive.
Screening COc1ccc(S(=O)(=O)N2CCCCC2)cc1NC(=O)c1ccc([N+](=O)[O-])o1 returned TRPC6 act inactive, TRPC4 PAM inactive, TRPC4 act inactive, TRPC6 inh inactive and TRPC4 block inactive.
Screening C=CCNCc1ccccc1[N+](=O)[O-] returned TRPC6 act inactive, TRPC4 PAM inactive, TRPC4 act inactive and TRPC6 inh inactive.
